# Test results as given in ChEMBL document CHEMBL1914420, “Investigation of the pyrazinones as PDE5 inhibitors: evaluation of regioisomeric projections into the solvent region” (Bioorg Med Chem Lett, 2011).
# Key:
# [1] = target: 3',5'-cyclic-AMP phosphodiesterase 4C (Homo sapiens, UniProt Q08493); experiment: Inhibition of PDE4C
# [2] = Metabolic stability in human liver microsomes assessed as compound remaining after 1 hr; assay type: ADME, Microsome; settings: read-out: Stability
# Summary of the method: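 Human liver microsomes; percent parent compound remaining after 1 h incubation.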
# [3] = Oral bioavailability in rat at 2 mg/kg; assay type: ADME, organism-based; settings: in vivo
# Acetylcholinesterase = Acetylcholinesterase (Homo sapiens, UniProt P22303); experiment: Inhibition of acetylcholinesterase
# Sequence of Acetylcholinesterase (P22303 whole entry): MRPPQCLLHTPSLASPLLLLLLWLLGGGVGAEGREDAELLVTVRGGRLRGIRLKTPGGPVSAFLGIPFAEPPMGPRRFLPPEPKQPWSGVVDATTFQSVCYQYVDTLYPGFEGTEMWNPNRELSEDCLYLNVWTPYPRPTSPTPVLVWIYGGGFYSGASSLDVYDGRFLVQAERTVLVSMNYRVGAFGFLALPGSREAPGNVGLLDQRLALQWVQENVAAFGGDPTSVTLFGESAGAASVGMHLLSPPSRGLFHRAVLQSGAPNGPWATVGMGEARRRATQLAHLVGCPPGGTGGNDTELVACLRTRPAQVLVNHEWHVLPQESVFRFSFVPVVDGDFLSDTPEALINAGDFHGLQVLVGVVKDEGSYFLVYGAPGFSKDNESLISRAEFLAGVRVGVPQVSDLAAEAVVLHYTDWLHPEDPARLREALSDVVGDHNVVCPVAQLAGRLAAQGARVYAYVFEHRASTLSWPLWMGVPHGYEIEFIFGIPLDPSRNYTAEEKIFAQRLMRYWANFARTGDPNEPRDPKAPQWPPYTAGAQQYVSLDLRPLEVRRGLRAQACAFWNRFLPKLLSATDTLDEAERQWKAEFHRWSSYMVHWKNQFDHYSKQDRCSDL
# [4] = Inhibition of PDE10
# [5] = target: cGMP-inhibited 3',5'-cyclic phosphodiesterase 3A (Homo sapiens, UniProt Q14432); experiment: Inhibition of PDE3A
# [6] = Volume of distribution in rat; assay type: ADME, organism-based; settings: in vivo
# CYP2C9 = CYP2C9 (Homo sapiens, UniProt P11712); experiment: Inhibition of CYP2C9 at 3 uM; assay type: ADME
# Sequence of CYP2C9 (P11712 whole entry): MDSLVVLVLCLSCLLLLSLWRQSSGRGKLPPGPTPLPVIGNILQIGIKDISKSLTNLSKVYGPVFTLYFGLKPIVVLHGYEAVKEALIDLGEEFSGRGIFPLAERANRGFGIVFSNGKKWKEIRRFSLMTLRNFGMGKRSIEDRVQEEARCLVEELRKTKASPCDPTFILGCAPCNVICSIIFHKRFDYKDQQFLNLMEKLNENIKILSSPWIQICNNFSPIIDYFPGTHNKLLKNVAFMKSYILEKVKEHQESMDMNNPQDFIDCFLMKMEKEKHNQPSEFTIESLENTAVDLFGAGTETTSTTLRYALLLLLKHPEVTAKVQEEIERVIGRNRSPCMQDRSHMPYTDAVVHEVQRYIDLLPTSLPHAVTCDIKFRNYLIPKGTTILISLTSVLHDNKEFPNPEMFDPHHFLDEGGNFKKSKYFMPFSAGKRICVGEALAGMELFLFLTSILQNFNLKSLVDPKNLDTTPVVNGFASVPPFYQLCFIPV
# Rattus norvegicus [7] = experiment: Antihypertensive activity in spontaneous hypertensive rat assessed as reduction in systolic blood pressure at 20 mg/kg measured after 24 hrs; assay type: functional, Artery
# [8] = Inhibition of PDE9
# [9] = target: cGMP-specific 3',5'-cyclic phosphodiesterase (Homo sapiens, UniProt O76074); experiment: Inhibition of PDE5
# [10] = Inhibition of PDE2
# [11] = target: Dual specificity calcium/calmodulin-dependent 3',5'-cyclic nucleotide phosphodiesterase 1B (Homo sapiens, UniProt Q01064); experiment: Inhibition of PDE1B
# [12] = Solubility of the compound at pH 6.5; assay type: physicochemical; settings: buffer
# Rattus norvegicus [13] = organism: Rattus norvegicus; experiment: Unbound volume of distribution in rat; assay type: ADME, organism-based; settings: in vivo
# [14] = target: High affinity cAMP-specific and IBMX-insensitive 3',5'-cyclic phosphodiesterase 8A (Homo sapiens, UniProt O60658); experiment: Inhibition of PDE8A
# Sequence of High affinity cAMP-specific and IBMX-insensitive 3',5'-cyclic phosphodiesterase 8A (O60658 whole entry): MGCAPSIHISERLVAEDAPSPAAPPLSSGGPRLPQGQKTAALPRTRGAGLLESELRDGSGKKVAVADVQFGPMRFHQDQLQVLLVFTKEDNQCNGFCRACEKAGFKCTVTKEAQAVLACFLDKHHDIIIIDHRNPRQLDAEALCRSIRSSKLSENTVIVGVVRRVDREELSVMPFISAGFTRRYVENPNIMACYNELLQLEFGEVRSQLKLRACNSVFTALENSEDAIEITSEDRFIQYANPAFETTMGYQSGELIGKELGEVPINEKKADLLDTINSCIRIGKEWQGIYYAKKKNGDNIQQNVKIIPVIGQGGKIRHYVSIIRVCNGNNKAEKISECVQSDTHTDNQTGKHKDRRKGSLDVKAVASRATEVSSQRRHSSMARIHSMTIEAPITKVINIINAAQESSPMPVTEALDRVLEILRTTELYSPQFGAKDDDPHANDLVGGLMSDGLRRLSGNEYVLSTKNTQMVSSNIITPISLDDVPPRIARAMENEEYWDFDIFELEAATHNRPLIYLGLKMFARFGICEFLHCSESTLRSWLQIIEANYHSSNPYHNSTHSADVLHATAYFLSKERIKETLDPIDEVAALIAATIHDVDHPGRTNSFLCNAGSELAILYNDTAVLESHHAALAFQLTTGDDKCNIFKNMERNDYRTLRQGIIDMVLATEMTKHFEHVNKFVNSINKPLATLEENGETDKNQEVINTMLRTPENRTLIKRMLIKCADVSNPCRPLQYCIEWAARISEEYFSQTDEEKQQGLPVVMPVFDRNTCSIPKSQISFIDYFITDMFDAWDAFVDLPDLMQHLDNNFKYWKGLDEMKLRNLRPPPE
# Adenosine receptor A1 = target: T1, Adenosine receptor A1 (Homo sapiens, UniProt P30542); experiment: Inhibition of adenosine A1 receptor
# T1 sequence (P30542 whole entry): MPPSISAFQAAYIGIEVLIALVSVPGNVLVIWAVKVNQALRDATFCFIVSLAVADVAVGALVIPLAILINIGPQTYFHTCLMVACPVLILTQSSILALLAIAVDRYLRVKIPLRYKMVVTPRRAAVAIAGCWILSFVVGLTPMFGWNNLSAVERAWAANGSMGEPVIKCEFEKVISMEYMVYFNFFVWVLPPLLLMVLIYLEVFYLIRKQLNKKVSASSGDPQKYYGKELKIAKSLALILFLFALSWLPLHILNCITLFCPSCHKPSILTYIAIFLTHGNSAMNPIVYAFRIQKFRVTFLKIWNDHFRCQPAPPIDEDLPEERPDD
# [15] = Clearance in dog at 2 mg/kg; assay type: ADME, organism-based, Canis lupus familiaris; design: dose 2 mg/kg; settings: in vivo
# Summary of the method: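 Clearance in mL/min/kg after a 2 mpk dose (n = 3) in vehicle 70% PEG400/20% 0.05 M citrate buffer/10% ethanol, pH 5.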
# CYP3A4 = CYP3A4 (Homo sapiens, UniProt P08684); experiment: Inhibition of CYP3A4 at 3 uM; assay type: ADME
# Sequence of CYP3A4 (P08684 whole entry): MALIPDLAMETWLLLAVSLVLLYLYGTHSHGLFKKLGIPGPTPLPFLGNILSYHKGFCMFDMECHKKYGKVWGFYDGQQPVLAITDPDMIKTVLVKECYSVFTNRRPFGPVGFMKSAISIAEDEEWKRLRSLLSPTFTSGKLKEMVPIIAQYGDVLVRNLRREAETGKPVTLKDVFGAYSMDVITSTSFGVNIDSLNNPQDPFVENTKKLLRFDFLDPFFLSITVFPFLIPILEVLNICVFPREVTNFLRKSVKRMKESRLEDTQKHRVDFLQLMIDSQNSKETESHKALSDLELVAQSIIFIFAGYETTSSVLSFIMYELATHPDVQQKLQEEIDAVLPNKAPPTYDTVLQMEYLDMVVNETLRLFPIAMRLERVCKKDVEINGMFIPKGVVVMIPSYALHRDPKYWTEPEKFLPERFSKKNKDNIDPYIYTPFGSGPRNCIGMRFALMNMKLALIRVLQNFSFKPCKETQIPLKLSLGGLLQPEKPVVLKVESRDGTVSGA
# [16] = Clearance in rat at 2 mg/kg at pH 5; assay type: ADME, organism-based; design: dose 2 mg/kg; settings: in vivo
# [17] = Volume of distribution in dog; assay type: ADME, organism-based, Canis lupus familiaris; settings: in vivo
# Summary of the method: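 Volume of distribution expressed in L/kg.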
# [18] = Selectivity ratio of IC50 for PDE11 to IC50 for PDE5
# Summary of the method: (§1)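 Fold selectivity calculated as PDE11 IC50/PDE5 IC50 or PDE6 IC50/PDE5 IC50, with IC50 values in nM.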
# [19] = target: cGMP-inhibited 3',5'-cyclic phosphodiesterase 3B (Homo sapiens, UniProt Q13370); experiment: Inhibition of PDE3B
# Sequence of cGMP-inhibited 3',5'-cyclic phosphodiesterase 3B (Q13370 whole entry): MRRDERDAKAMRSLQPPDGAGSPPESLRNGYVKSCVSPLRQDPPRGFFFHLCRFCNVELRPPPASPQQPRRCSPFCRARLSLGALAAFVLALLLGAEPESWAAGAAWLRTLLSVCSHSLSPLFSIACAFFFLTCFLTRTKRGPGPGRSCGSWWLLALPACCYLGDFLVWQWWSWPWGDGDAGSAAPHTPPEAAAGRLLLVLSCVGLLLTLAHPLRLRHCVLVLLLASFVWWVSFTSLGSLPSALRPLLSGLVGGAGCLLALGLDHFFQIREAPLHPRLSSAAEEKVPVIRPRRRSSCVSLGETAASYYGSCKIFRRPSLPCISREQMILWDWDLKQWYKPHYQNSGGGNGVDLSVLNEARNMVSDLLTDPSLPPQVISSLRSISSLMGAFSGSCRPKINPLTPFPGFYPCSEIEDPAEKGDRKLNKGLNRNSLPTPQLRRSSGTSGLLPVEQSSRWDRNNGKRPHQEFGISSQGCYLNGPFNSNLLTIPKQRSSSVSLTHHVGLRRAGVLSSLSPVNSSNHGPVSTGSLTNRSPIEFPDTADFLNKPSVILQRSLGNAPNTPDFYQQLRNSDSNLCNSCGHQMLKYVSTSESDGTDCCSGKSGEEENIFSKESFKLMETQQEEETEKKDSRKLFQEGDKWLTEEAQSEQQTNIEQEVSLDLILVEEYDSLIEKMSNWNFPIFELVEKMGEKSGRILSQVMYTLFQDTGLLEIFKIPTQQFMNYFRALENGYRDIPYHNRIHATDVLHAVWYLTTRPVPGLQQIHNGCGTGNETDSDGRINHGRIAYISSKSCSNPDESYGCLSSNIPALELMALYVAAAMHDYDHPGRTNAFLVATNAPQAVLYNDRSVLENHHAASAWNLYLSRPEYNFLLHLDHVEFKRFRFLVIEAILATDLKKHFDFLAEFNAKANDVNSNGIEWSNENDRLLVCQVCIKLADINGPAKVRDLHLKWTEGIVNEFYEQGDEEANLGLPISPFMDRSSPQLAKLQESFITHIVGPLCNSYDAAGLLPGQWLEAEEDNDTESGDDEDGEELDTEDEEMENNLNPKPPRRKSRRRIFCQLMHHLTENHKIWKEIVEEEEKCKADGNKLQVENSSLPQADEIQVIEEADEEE
# [20] = target: 3',5'-cyclic-AMP phosphodiesterase 4B (Homo sapiens, UniProt Q07343); experiment: Inhibition of PDE4B
# [21] = target: High affinity 3',5'-cyclic-AMP phosphodiesterase 7A (Homo sapiens, UniProt Q13946); experiment: Inhibition of PDE7A
# CYP2D6 = CYP2D6 (Homo sapiens, UniProt P10635); experiment: Inhibition of CYP2D6 at 3 uM; assay type: ADME
# Sequence of CYP2D6 (P10635 whole entry): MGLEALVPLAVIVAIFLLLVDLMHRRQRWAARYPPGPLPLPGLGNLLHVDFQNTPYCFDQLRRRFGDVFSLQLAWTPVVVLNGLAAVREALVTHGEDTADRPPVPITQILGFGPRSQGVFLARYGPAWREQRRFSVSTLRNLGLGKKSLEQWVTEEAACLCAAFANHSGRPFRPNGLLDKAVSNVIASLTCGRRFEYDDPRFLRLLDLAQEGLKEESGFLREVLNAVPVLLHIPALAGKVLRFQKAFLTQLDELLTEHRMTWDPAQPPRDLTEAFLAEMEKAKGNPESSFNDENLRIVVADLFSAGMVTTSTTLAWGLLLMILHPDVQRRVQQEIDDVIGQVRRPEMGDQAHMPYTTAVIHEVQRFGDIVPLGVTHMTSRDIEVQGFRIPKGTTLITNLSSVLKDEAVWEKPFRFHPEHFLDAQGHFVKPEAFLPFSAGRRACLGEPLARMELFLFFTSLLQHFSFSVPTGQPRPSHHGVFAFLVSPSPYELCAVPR
# [22] = Selectivity ratio of IC50 for PDE6 to IC50 for PDE5; summary of the method: as §1
# [23] = target: Dual specificity calcium/calmodulin-dependent 3',5'-cyclic nucleotide phosphodiesterase 1C (Homo sapiens, UniProt Q14123); experiment: Inhibition of PDE1C
# [24] = target: 3',5'-cyclic-AMP phosphodiesterase 4A (Homo sapiens, UniProt P27815); experiment: Inhibition of PDE4A
# [25] = target: 3',5'-cyclic-AMP phosphodiesterase 7B (Homo sapiens, UniProt Q9NP56); experiment: Inhibition of PDE7B
# Sequence of 3',5'-cyclic-AMP phosphodiesterase 7B (Q9NP56 whole entry): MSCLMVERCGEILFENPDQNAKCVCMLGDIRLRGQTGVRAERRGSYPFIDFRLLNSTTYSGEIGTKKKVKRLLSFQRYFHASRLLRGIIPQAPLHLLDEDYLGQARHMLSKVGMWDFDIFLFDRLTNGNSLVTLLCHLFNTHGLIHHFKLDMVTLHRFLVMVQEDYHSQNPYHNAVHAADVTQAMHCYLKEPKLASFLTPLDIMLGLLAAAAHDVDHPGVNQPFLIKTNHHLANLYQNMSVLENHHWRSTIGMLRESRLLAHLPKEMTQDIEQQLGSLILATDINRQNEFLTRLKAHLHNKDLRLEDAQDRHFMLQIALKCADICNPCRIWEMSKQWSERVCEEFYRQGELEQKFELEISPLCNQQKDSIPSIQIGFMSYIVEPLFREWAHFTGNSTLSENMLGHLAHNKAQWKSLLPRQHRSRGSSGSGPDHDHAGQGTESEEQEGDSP
# [26] = target: High affinity cAMP-specific and IBMX-insensitive 3',5'-cyclic phosphodiesterase 8B (Homo sapiens, UniProt O95263); experiment: Inhibition of PDE8B
# [27] = target: Dual specificity calcium/calmodulin-dependent 3',5'-cyclic nucleotide phosphodiesterase 1A (Homo sapiens, UniProt P54750); experiment: Inhibition of PDE1A
# Sequence of Dual specificity calcium/calmodulin-dependent 3',5'-cyclic nucleotide phosphodiesterase 1A (P54750 whole entry): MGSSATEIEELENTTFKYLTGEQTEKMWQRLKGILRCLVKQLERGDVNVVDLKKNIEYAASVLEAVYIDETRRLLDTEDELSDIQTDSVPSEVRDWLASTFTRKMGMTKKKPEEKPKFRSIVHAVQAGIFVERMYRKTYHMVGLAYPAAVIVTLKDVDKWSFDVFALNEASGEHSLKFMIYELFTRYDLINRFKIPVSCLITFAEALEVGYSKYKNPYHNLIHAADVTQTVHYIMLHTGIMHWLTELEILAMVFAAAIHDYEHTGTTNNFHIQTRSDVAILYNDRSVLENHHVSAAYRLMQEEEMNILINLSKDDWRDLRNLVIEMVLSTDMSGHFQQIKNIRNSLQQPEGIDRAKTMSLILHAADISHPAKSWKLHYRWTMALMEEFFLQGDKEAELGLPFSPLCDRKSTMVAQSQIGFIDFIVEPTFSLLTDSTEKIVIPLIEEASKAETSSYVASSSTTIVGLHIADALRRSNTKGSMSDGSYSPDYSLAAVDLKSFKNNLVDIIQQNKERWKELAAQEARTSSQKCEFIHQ
compound,measurement,setting,value
CCCOCCn1c(=O)nc(NC2CCC(O)CC2)c2nnc(-c3ccc(OC)nc3)cc21 (stereo not drawn),IC50,[1],> 2000 nM
same,remaining at 1 h,[2],72%
same,bioavailability,[3],85%
same,IC50,Acetylcholinesterase,5600 nM
same,IC50,[4],> 2000 nM
same,IC50,[5],> 2000 nM
same,Vd,[6],0.6 L/kg
same,inhibition at 3 µM,CYP2C9,9%
same,Activity,Rattus norvegicus [7],20 mmHg
same,IC50,[8],> 2000 nM
same,IC50,[9],0.02 nM
same,IC50,[10],> 2000 nM
same,IC50,[11],> 2000 nM
same,solubility,[12],> 100 µM
same,Vdu,Rattus norvegicus [13],4.8 L/kg
same,IC50,[14],> 2000 nM
same,IC50,Adenosine receptor A1,440 nM
same,clearance,[15],1.6 mL/min/kg
same,inhibition at 3 µM,CYP3A4,23%
same,clearance,[16],2.4 mL/min/kg
same,Vd,[17],0.3 L/kg
same,Ratio IC50,[18],741
same,IC50,[19],> 2000 nM
same,IC50,[20],> 2000 nM
same,IC50,[21],> 2000 nM
same,inhibition at 3 µM,CYP2D6,5%
same,Ratio IC50,[22],108
same,IC50,[23],> 2000 nM
same,IC50,[24],> 2000 nM
same,IC50,[25],> 2000 nM
same,IC50,[26],> 2000 nM
same,IC50,[27],> 2000 nM
CCCOCCn1c(=O)nc(NCCC(=O)O)c2nnc(-c3ccc(OC)nc3)cc21,IC50,[9],0.05 nM
same,Ratio IC50,[18],250
same,Ratio IC50,[22],139
CCOCCn1c(=O)nc(NCC(=O)N(C)C)c2nnc(-c3ccc(OC)nc3)cc21,IC50,[9],1.47 nM
same,Ratio IC50,[18],199
same,Ratio IC50,[22],119
CCCOCCn1c(=O)c(N2CCN(CCO)CC2)nc2ncc(-c3ccc(OC)nc3)cc21,IC50,[9],0.35 nM
same,Ratio IC50,[18],1770
same,Ratio IC50,[22],245
CCCOCCn1c(=O)nc(NCC(=O)N(C)C)c2nnc(-c3ccc(OC)nc3)cc21,IC50,[9],0.44 nM
same,Ratio IC50,[18],277
same,Ratio IC50,[22],296
CCCOCCn1c(=O)nc(NC2CCC(O)CC2)c2cnc(-c3ccc(OC)nc3)cc21 (stereo not drawn),IC50,[9],0.05 nM
same,Ratio IC50,[18],3950
same,Ratio IC50,[22],675
CCCOCCn1c(=O)nc(NCCN2CCOCC2)c2cnc(-c3ccc(OC)nc3)cc21,IC50,[9],0.08 nM
same,Ratio IC50,[18],9050
same,Ratio IC50,[22],334
CCCOCCn1c(=O)c(N2CCN(CCO)CC2)nc2cnc(-c3ccc(OC)nc3)cc21,Ratio IC50,[18],2460
same,Ratio IC50,[22],157
CCCOCCn1c(=O)nc(NC2CCC(C(=O)O)CC2)c2nnc(-c3ccc(OC)nc3)cc21 (stereo not drawn),IC50,[9],0.02 nM
same,Ratio IC50,[18],541
same,Ratio IC50,[22],246
CCCOCCn1c(=O)nc(N2CCCC(C(=O)O)C2)c2nnc(-c3ccc(OC)nc3)cc21 (stereo not drawn),IC50,[9],0.06 nM
same,Ratio IC50,[18],297
same,Ratio IC50,[22],162
CCCOCCn1c(=O)nc(NC2CCCC(C(=O)O)C2)c2nnc(-c3ccc(OC)nc3)cc21 (stereo not drawn),IC50,[9],0.01 nM
CCCOCCn1c(=O)nc(N2CCN(CC(=O)O)CC2)c2nnc(-c3ccc(OC)nc3)cc21,IC50,[9],0.1 nM
same,Ratio IC50,[18],1330
same,Ratio IC50,[22],143
CCCOCCn1c(=O)nc(NC(C)(C)C(=O)O)c2nnc(-c3ccc(OC)nc3)cc21,IC50,[9],0.05 nM
same,Ratio IC50,[18],129
same,Ratio IC50,[22],145
CCCOCCn1c(=O)nc(N[C@@H]2CCCC[C@@H]2C(=O)O)c2nnc(-c3ccc(OC)nc3)cc21 (racemic),IC50,[9],0.02 nM
same,Ratio IC50,[18],296
same,Ratio IC50,[22],110
CCOCCn1c(=O)nc(N2CCN(CCO)CC2)c2nnc(-c3ccc(OC)nc3)cc21,IC50,[9],2.43 nM
same,Ratio IC50,[18],286
same,Ratio IC50,[22],98
CCCOCCn1c(=O)nc(N2CCN(CCO)CC2)c2ncc(-c3ccc(OC)nc3)cc21,IC50,[9],1.64 nM
same,Ratio IC50,[18],> 1220
same,Ratio IC50,[22],381
CCCOCCn1c(=O)nc(N2CCC(CC(=O)O)CC2)c2nnc(-c3ccc(OC)nc3)cc21,IC50,[9],0.04 nM
same,Ratio IC50,[18],1060
same,Ratio IC50,[22],254
CCOCCn1c(=O)nc(NC2CCC(O)CC2)c2nnc(-c3ccc(OC)nc3)cc21 (stereo not drawn),IC50,[9],0.36 nM
